In series [1] the test system is Rattus norvegicus. Kind of series: Biodistribution of compound in rat lung after 5 min of administration. The series is classed as ADME, organism-based. Particulars: in vivo. Put shortly:
(§1)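 Rats received the 99mTc complex in normal saline (~12.5 μCi/mL) by lateral tail vein injection at ~25 μCi/kg and were killed by cervical dislocation at the stated time. Tissues were washed with saline, blotted, weighed and γ-counted to give percent injected dose/g. Time-course values are averages of male and female rats.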

In series [2] the test system is Rattus norvegicus. Put plainly: Biodistribution of compound in rat blood after 5 min of administration. Format: ADME, organism-based. The settings on record: in vivo. The method in brief: (§2)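 Female Sprague-Dawley rats (150–200 g) received the 99mTc complex in normal saline (~12.5 μCi/mL) via a lateral tail vein at ~25 μCi/kg. They were killed by cervical dislocation 5 min after injection. Tissues were washed with saline, blotted, weighed and γ-counted, and the read-out was percent injected dose per g tissue.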

Series [3] has as its system Rattus norvegicus. Kind of series: Biodistribution of compound in rat heart after 5 min of administration. The settings on record: in vivo. Format: ADME, organism-based. Put shortly:
as §2

In series [4] the test system is Rattus norvegicus. Kind of series: (§3) Biodistribution of compound in rat muscle after 5 min of administration. The series is classed as ADME, organism-based, Muscle tissue. Particulars: in vivo. The method in brief: (§4)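 Female Sprague-Dawley rats (150–200 g) received the complex in normal saline (~12.5 μCi/mL) through a lateral tail vein at ~25 μCi/kg. Rats were killed by cervical dislocation 5 min after injection. Tissues were washed with saline, blotted, weighed and γ-counted to give percent injected dose/g tissue.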

Series [5] relates to Rattus norvegicus. Kind of series: Biodistribution of compound in rat liver after 5 min of administration. The series is classed as ADME, organism-based. The settings on record: in vivo. The method in brief:
as §2

Series [6] has as its system Rattus norvegicus. Put plainly: Biodistribution of compound in rat kidney after 5 min of administration. The series is classed as ADME, organism-based. The settings on record: in vivo. Put shortly:
as §2

The species named for series [7] is Rattus norvegicus. Put plainly: (§5) The compound was tested for the plasma binding in rat. Format: functional. Put shortly: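 Plasma protein binding was measured in rat plasma samples collected during the rat biodistribution studies, after tail vein injection of the 99mTc complex in saline (~25 μCi/kg).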
For series [8], the species on record is Homo sapiens. Kind of series: The compound was tested for the plasma binding in human. The series is classed as functional. Put shortly: (§6)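 Test substance (0.02 mL) was added to 1.0 mL of heparinized fresh human plasma and incubated about 15 min. Duplicate samples were passed through Sephadex G-25 desalting columns by centrifugation. Eluate and gel were γ-counted for 1 min or to 1% σ error. % bound = net cpm eluate / net cpm (eluate + gel) × 100.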

Series [9] deals with Rattus norvegicus. Kind of series: Biodistribution of compound in rat muscle after 5 min of administration. Format: ADME, organism-based, Muscle tissue. The settings on record: in vivo. Put shortly: as §4
Series [10] concerns Rattus norvegicus. Kind of series: Biodistribution of compound in rat heart after 5 min of administration. The series is classed as ADME, organism-based. The settings on record: in vivo. The method in brief: as §4
For series [11], the system named is Rattus norvegicus. Kind of series: Biodistribution of compound in rat blood after 5 min of administration. The series is classed as ADME, organism-based. The settings on record: in vivo. The method in brief:
as §4

Series [12] has as its system Rattus norvegicus. Put plainly: Biodistribution of compound in rat liver after 5 min of administration. The series is classed as ADME, organism-based. Particulars: in vivo. Put shortly: as §4
The subject of series [13] is Rattus norvegicus. Kind of series: Biodistribution of compound in rat kidney after 5 min of administration. The series is classed as ADME, organism-based. Particulars: in vivo. Put shortly: as §4
Series [14] concerns Rattus norvegicus. Put plainly: Biodistribution of compound in rat lung after 5 min of administration. Particulars: in vivo. Format: ADME, organism-based. Put shortly:
as §4

Series [15] is filed under the species Rattus norvegicus. The description is as §5. Format: ADME, organism-based.
Series [16] can be described thus: Plasma protein binding (human). Format: ADME, cell-free. The method in brief: as §6
A short description of series [17]: The compound was tested for the plasma binding in human. Format: ADME, cell-free. The method in brief: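 Fresh heparinized human plasma (1.0 mL, obtained daily) was spiked with 0.02 mL test solution and incubated about 15 min. Duplicate samples went through saline-equilibrated Sephadex G-25 desalting columns by centrifugation. Eluate and gel were γ-counted for 1 min or to 1% σ error. % bound = net cpm eluate / net cpm (eluate + gel) × 100.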

Series [18] can be described thus: as §3. Format: ADME, organism-based, Muscle tissue. Particulars: in vivo. Put shortly: as §1

In the case of “BIS(TOLUENE)TECHNETIUM [listing 1 of 2 here]”, the Dose/g in series [1] came out at 0.51%; in [2], 0.2%; in series [3] it was 0.22%; in series [4], 0.069%; in [5], 2.6%; in [6], 3.4%.

As to “BIS(TOLUENE)TECHNETIUM [listing 2 of 2 here]”, the PPB came to 8.9% in series [7] and 11% in series [8].

As to “Bis(1,2,3,4-tetrahydronaphthalene)technetium”, the Dose/g in series [9] is given as 0.51%; in series [10] it was 2.6%; in series [11], 0.24%; in [12] it was 0.65%; in [13], 9.1%; in [14] it was 1%. Also, the Plasma binding in [15] was determined as 5.8%; in [16], 51%.

On to “Bis(1,2,3,4-tetramethylbenzene)technetium”, for which the Dose/g in series [9] amounted to 0.66%; in series [10] it was 2.4%; in series [11], 0.094%; in series [12], 0.73%; in [13], 8.2%; in series [14], 1.1%. Also, the Plasma binding in series [15] worked out at 22%; in [16], 46%.

Take “Bis(1,2,3,5-tetramethylbenzene)technetium”: the figures for the PPB in [7] and in series [8] were 21% and 36%, respectively.

With Bis(1,2,3-trimethylbenzene)technetium, the Dose/g in [1] stood at 0.66%; in series [2], 0.13%; in series [3], 1%; in [4], 0.27%; in series [5], 1%; in series [6], 9%. For the same substance, the Plasma binding is on record as 6.6% in series [15] and 24% in [17].

With Bis(1,2,4-trimethylbenzene)technetium, the Dose/g in series [1] is given as 0.78%; in series [2], 0.38%; in series [3], 1.4%; in series [4], 0.32%; in series [5], 0.8%; in [6], 7%. In addition, the Plasma binding worked out at 12% in [15] and 20% in series [17].

“Bis(1-methyl-(2-propyl)benzene)technetium”: the Dose/g was 0.56% in series [9]; 2.5% in series [10]; 0.16% in series [11]; 0.42% in series [12]; 5% in series [13]; 1.1% in series [14]. Moreover, the Plasma binding is on record as 27% in series [15] and 75% in series [16].

Consider Bis(5-isopropyl-m-xylene)technetium, for which the Dose/g in series [9] stood at 0.7%; in series [10], 3.2%; in [11], 0.18%; in series [12], 0.38%; in [13] it was 6.5%; in series [14] it was 1.3%. In addition, the figures for the Plasma binding in series [15] and in series [16] were 18% and 80%, respectively.

On to Bis(m-xylene)technetium, for which the Dose/g is recorded as 0.59% in series [1]; 0.17% in series [18]; 0.1% in series [2]; 0.47% in series [3]; 2% in [5]; 8% in series [6].

Regarding “Bis(toluene)technetium [listing 1 of 2 here]”, the Dose/g in series [1] amounted to 0.51%; in series [18], 0.069%; in series [2] it was 0.2%; in series [3] it was 0.22%; in series [5], 2.6%; in [6], 3.4%.

Take “Bis(toluene)technetium [listing 2 of 2 here]”: the PPB stood at 8.9% in series [7] and 11% in series [8].

Source of the values: ChEMBL document CHEMBL1125797, “Synthesis, characterization and myocardial uptake of cationic bis(arene)technetium(I) complexes” (J Med Chem, 1991).
